Assay results taken from ChEMBL document CHEMBL1153959, “QSAR analysis of pyrazolidine-3,5-diones derivatives as Dyrk1A inhibitors” (Bioorg Med Chem Lett, 2009).

Legend:
[1] = target: Dual specificity tyrosine-phosphorylation-regulated kinase 1A (Mus musculus) (UniProt Q61214); test: Inhibition of Dyrk1 autophosphorylation
[2] = target: Cyclin-dependent kinase 5/CDK5 activator 1 (Homo sapiens) (UniProt Q00535+Q15078); test: Inhibition of human CDK5/p35 at 10 uM; type: protein-complex assay; parameters: scale not given: the % may be the effect or the level left
Cyclin-dependent kinase 5/CDK5 activator 1 (Homo sapiens), sequence (Q00535 whole entry): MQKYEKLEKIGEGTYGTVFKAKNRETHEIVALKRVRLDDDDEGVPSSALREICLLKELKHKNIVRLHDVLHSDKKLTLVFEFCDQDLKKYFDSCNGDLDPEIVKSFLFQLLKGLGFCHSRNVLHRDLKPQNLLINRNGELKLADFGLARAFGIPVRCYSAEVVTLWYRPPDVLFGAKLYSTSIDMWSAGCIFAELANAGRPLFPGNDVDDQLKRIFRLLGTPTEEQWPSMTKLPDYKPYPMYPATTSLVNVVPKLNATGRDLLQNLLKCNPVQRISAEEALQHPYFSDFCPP
Cyclin-dependent kinase 5/CDK5 activator 1 (Homo sapiens), sequence (Q15078 99-307 partner limits assumed): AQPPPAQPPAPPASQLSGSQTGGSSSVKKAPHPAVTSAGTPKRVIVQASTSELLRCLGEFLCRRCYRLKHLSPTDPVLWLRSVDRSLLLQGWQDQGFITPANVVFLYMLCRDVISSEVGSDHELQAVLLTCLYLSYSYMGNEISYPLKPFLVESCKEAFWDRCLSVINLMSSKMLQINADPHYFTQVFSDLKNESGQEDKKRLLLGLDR
In short: (§1)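 Each human kinase was assayed with ATP at that kinase's own Km value. Activity was expressed as a percentage of control incubations run without inhibitor. Values are means of duplicate determinations with SD.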

[3] = target: Dual specificity protein kinase CLK3 (Homo sapiens) (UniProt P49761); test: Inhibition of human CLK3 at 10 uM; parameters: scale not given: the % may be the effect or the level left
Dual specificity protein kinase CLK3 (Homo sapiens), sequence (P49761 whole entry, looked up): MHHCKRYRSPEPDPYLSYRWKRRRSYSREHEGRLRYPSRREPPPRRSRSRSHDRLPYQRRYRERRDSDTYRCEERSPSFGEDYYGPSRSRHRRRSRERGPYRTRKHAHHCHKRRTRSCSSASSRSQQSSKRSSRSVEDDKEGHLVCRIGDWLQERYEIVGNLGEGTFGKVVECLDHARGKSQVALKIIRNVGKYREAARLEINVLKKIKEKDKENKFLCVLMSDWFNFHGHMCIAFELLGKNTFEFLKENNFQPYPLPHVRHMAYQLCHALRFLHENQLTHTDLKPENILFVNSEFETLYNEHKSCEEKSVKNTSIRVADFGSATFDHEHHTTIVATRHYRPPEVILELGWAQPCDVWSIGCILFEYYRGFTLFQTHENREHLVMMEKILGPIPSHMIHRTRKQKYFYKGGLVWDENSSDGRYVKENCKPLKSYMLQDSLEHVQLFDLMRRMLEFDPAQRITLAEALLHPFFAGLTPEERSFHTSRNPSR
In short: as §1

[4] = target: T1, Dual specificity tyrosine-phosphorylation-regulated kinase 2 (Homo sapiens) (UniProt Q92630); test: Inhibition of human DYRK2 at 10 uM; parameters: scale not given: the % may be the effect or the level left
T1 sequence (whole entry): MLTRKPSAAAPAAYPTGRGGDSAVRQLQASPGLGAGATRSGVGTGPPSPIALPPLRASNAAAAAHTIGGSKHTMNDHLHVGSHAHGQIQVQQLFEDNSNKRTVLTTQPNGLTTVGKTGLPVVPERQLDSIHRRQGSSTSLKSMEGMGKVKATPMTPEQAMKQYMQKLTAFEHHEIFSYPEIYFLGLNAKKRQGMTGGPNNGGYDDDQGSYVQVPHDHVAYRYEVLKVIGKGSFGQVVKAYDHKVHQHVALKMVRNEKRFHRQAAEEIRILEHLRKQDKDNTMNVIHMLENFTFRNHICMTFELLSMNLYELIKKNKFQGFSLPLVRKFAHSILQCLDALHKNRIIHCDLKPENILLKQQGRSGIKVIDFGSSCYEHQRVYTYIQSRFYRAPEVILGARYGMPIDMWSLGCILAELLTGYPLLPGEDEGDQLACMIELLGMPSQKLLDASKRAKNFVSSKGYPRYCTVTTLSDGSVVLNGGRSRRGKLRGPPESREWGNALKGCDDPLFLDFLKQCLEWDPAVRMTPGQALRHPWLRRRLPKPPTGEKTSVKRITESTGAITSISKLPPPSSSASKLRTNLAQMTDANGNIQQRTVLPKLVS
In short: as §1

[5] = target: Glycogen synthase kinase-3 beta (Homo sapiens) (UniProt P49841); test: Inhibition of human GSK3-beta at 10 uM; parameters: scale not given: the % may be the effect or the level left
Glycogen synthase kinase-3 beta (Homo sapiens), sequence (P49841 whole entry, looked up): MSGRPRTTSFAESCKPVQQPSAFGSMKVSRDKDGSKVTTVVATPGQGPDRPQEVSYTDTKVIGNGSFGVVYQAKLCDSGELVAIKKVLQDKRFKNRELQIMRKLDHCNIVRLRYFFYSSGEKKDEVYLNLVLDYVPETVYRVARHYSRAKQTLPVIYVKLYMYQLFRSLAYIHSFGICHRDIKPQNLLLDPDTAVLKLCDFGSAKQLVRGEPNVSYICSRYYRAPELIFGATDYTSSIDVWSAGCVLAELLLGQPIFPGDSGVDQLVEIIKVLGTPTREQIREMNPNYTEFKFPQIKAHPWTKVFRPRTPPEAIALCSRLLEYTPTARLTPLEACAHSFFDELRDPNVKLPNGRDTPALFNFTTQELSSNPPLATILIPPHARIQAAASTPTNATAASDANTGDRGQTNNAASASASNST
In short: as §1

[6] = target: Mitogen-activated protein kinase 10 (Homo sapiens) (UniProt P53779); test: Inhibition of human JNK3 at 10 uM; parameters: scale not given: the % may be the effect or the level left
Mitogen-activated protein kinase 10 (Homo sapiens), sequence (P53779 whole entry): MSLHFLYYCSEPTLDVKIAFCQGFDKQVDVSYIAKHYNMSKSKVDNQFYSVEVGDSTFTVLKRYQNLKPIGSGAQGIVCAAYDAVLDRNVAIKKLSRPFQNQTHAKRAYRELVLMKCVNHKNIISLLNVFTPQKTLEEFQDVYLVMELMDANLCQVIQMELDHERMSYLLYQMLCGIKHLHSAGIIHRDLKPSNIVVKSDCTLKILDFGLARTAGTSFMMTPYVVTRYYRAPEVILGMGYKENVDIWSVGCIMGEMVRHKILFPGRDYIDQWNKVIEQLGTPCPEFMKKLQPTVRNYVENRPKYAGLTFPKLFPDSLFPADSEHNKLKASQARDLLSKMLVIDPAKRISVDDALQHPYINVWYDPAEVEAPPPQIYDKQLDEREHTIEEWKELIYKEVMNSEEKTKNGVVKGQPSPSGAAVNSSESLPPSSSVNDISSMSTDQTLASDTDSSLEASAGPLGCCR
In short: as §1

[7] = target: MAP kinase-activated protein kinase 2 (Homo sapiens) (UniProt P49137); test: Inhibition of human MAPK2 at 10 uM; parameters: scale not given: the % may be the effect or the level left
MAP kinase-activated protein kinase 2 (Homo sapiens), sequence (P49137 whole entry, looked up): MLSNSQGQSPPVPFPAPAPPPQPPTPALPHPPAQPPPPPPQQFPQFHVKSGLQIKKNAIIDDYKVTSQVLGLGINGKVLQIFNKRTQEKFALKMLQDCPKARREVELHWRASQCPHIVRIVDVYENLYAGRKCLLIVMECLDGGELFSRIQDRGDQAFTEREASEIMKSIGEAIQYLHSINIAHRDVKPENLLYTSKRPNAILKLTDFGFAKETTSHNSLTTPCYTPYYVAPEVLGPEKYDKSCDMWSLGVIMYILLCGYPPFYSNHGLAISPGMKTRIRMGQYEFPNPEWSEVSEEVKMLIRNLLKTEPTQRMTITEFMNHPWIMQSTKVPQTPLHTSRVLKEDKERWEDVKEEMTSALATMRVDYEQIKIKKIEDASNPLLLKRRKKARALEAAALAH
In short: as §1

Homo sapiens = organism: Homo sapiens; test: Inhibition of human PKA at 10 uM; parameters: scale not given: the % may be the effect or the level left
In short: as §1

[8] = target: Protein kinase C alpha type (Homo sapiens) (UniProt P17252); test: Inhibition of human PKCalpha at 10 uM; parameters: scale not given: the % may be the effect or the level left
In short: as §1

| SMILES | IC50 [1] [µM] | further results |
| --- | --- | --- |
| O=C1NN(c2ccc(Cl)c(Cl)c2)C(=O)/C1=C/c1ccccc1[N+](=O)[O-] | > 50 | – |
| O=C1NN(c2ccc(Cl)c(Cl)c2)C(=O)/C1=C/c1cc(O)cc(O)c1 | > 50 | – |
| O=C1NN(c2ccc(Cl)c(Cl)c2)C(=O)/C1=C/c1ccccc1Cl | 20 | – |
| COc1ccc(N2NC(=O)/C(=C\c3ccccc3F)C2=O)cc1 | > 50 | – |
| COc1ccc(/C=C2\C(=O)NN(c3ccc(Cl)c(Cl)c3)C2=O)cc1OC | > 50 | – |
| COc1ccc(N2NC(=O)/C(=C\c3ccc(O)c(OC)c3)C2=O)cc1 | 1.2 | – |
| O=C1NN(c2ccc(Cl)c(Cl)c2)C(=O)/C1=C/c1cccc(Cl)c1Cl | 15 | – |
| O=C1NN(c2ccc(Cl)c(Cl)c2)C(=O)/C1=C/c1ccccc1 | > 50 | – |
| COc1cc(/C=C2\C(=O)NN(c3ccc(C#N)cc3)C2=O)ccc1O | 0.6 | Activity [2]: 104%; Activity [3]: 93%; Activity [4]: 78%; Activity [5]: 76%; Activity [6]: 93%; Activity [7]: 110%; Activity (Homo sapiens): 69%; Activity [8]: 77% |
| COc1ccc(N2NC(=O)/C(=C\c3cc(OC)c(O)c(OC)c3)C2=O)cc1 | > 50 | – |
| COc1cccc(/C=C2\C(=O)NN(c3ccc(Cl)c(Cl)c3)C2=O)c1 | > 50 | – |
| COc1ccc(N2NC(=O)/C(=C\c3cccc(Cl)c3Cl)C2=O)cc1 | > 50 | – |
| COc1ccc(N2NC(=O)/C(=C\c3ccc(OC)c(O)c3)C2=O)cc1 | > 50 | – |
| COc1ccc(N2NC(=O)/C(=C\c3cc(OC)cc(OC)c3)C2=O)cc1 | > 50 | – |
| O=C1NN(c2ccc(Cl)c(Cl)c2)C(=O)/C1=C/c1ccccc1F | > 50 | – |
| COc1ccccc1/C=C1\C(=O)NN(c2ccc(Cl)c(Cl)c2)C1=O | > 50 | – |
| COc1ccccc1/C=C1\C(=O)NN(c2ccc(F)cc2)C1=O | > 50 | – |

| SMILES | IC50 [1] [µM] | further results |
| --- | --- | --- |
| COc1ccc(/C=C2\C(=O)NN(c3ccc(Cl)c(Cl)c3)C2=O)c(OC)c1 | > 50 | – |
| COc1ccc(N2NC(=O)/C(=C\c3cc(O)cc(O)c3)C2=O)cc1 | > 50 | – |
| COc1ccccc1/C=C1\C(=O)NN(c2ccc(C#N)cc2)C1=O | 40 | – |
| O=C1NN(c2ccc(Cl)c(Cl)c2)C(=O)/C1=C/c1ccc(O)cc1 | 2.5 | – |
| O=C1NN(c2ccc(Cl)c(Cl)c2)C(=O)/C1=C/c1ccc(F)c(F)c1 | 5 | – |
| COc1ccc(/C=C2\C(=O)NN(c3ccc(Cl)c(Cl)c3)C2=O)cc1O | > 50 | – |
| COc1ccc(/C=C2\C(=O)NN(c3ccc(Cl)c(Cl)c3)C2=O)cc1 | > 50 | – |
| COc1ccc(/C=C2\C(=O)NN(c3ccc(C#N)cc3)C2=O)cc1O | > 50 | – |
| COc1ccc(N2NC(=O)/C(=C\c3cccc(OC)c3)C2=O)cc1 | > 50 | – |
| O=C1NN(c2ccc(Cl)c(Cl)c2)C(=O)/C1=C/c1ccc(O)c([N+](=O)[O-])c1 | 0.6 | Activity [2]: 91%; Activity [3]: 75%; Activity [4]: 17%; Activity [5]: 102%; Activity [6]: 94%; Activity [7]: 105%; Activity (Homo sapiens): 72%; Activity [8]: 82% |
| COc1cc(/C=C2\C(=O)NN(c3ccc(Cl)c(Cl)c3)C2=O)cc(OC)c1O | > 50 | – |
| O=C1NN(c2ccc(Cl)c(Cl)c2)C(=O)/C1=C/c1ccc(Cl)cc1 | 20 | – |
| O=C1NN(c2ccc(Cl)c(Cl)c2)C(=O)/C1=C/c1c(Cl)cccc1Cl | > 50 | – |
| COc1cc(/C=C2\C(=O)NN(c3ccc(Cl)c(Cl)c3)C2=O)ccc1O | 2.5 | – |
| COc1ccc(N2NC(=O)/C(=C\c3ccccc3OC)C2=O)cc1 | > 50 | – |
| COc1cc(/C=C2\C(=O)NN(c3ccc(Cl)c(Cl)c3)C2=O)cc(OC)c1 | 20 | – |
